According to ChEMBL document CHEMBL1124779, “Synthesis and antitumor activity of 1-[[(dialkylamino)alkyl]amino]-4-methyl-5H-pyrido[4,3-b]benzo[e]- and -benzo[g])indoles. A new class of antineoplastic agents” (1990):
Values after ≈ are worked out from the molar mass of the structure shown.

Assays:
P388 [1] = assay: In vivo T/C (survival time treated/survival time control x 100) was determined against P388 leukemia cells at 40 mg/Kg; assay type: functional, Mus musculus
In short: (§1)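 B6D2 F1 mice, at least five per group, were inoculated ip on day 0 with 10^6 viable P388 cells (25 mL/kg). Compounds were dissolved in distilled water and given ip (25 mL/kg) daily on days 1–4. Mortality was checked daily, with necropsy of dead animals. T/C×100 was median survival, treated versus control. Survivors beyond 50 days counted as cured and were excluded from the median.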

L1210 [2] = assay: Cytotoxicity in the multiple tumor disk diffusion soft agar assay at the dose of 15 ug/disk against leukemia L1210; assay type: functional, Mus musculus
In short: (§2)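 Soft agar disk diffusion: bottom layer 0.8% noble agar, top layer 0.47% noble agar, both in 1:1 CMRL-Fischer medium with 11% horse serum. Top layer seeded with 5×10^3 L1210 cells or 10^6 solid tumor cells (C38, PO3). Drug applied on a dried 6-mm filter-paper disk. Incubation 7-11 days. Inhibition zone measured by inverted microscope, in units (1 unit = 30 μm).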

P388 [3] = assay: (§3) In vitro cytotoxicity was determined against P388 leukemia cells; assay type: functional; conditions: Mus musculus, read-out: ID50 (the source's name)
In short: (§4)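 P388 cells in exponential growth, RPMI 1640 with 2 mM glutamine, 10 μM 2-mercaptoethanol and 10% FCS, 5% CO2, 37 °C. Cells at 10^5 cells/mL. Drugs in distilled water added on day 0. Cells counted by Coulter counter after 96 h. ID50 (μg/mL, 50% inhibition of proliferation) estimated by regression of concentration/response data.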

[4] = Cytotoxicity in the multiple tumor disk diffusion soft agar assay at the dose of 15 ug/disk against solid tumor C38.; assay type: functional, Mus musculus; in short: as §2
Mus musculus [5] = assay: In vivo total number of survivors was determined against L1210 Leukemia cells out of 8 mouse at 50 day; assay type: functional, Leukemia cell
In short: (§5)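 B6D2 F1 mice, at least five per group, were inoculated ip on day 0 with 10^5 viable L1210 cells (25 mL/kg). Compounds were dissolved in distilled water and given ip (25 mL/kg) on days 1–4. Deaths were checked daily, with necropsy to separate tumor from toxic death. T/C×100 was median survival of treated over controls. Mice surviving over 50 days counted as cured and were excluded from the median.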

P388 [6] = assay: In vivo T/C (survival time treated/survival time control x 100) was determined against P388 leukemia cells at 20 mg/Kg; assay type: functional, Mus musculus; in short: as §1
[7] = Tested for mean number of metastases in treated/control animals x 100 (% T/C) for murine solid tumor model 3LL early stage that is intramuscularly implanted by the intravenous treatment at the dose of 20 mg/kg in 1-4 schedule; conditions: Mus musculus
Mus musculus [8] = assay: In vivo total number of survivors was determined against P388 leukemia cells out of 5 mouse at 50 day; assay type: functional; in short: as §1
Mus musculus [9] = organism: Mus musculus; assay: as §3; assay type: functional; conditions: read-out: ID50 (the source's name); in short: as §4
[10] = Cytotoxicity in the multiple tumor disk diffusion soft agar assay at the dose of 15 ug/disk against solid tumor PO3; assay type: functional, Mus musculus; in short: as §2
[11] = Tested for the change in body weight between day 1 and 7 for murine solid tumor model 3LL early stage that is subcutaneously implanted by the intravenous treatment at the dose of 20 mg/kg in 1-4 schedule; assay type: functional, Mus musculus
P388 [12] = assay: In vivo T/C (survival time treated/survival time control x 100) was determined against P388 leukemia cells at 10 mg/Kg; assay type: functional, Mus musculus; in short: as §1
[13] = Tested for cytotoxicity in the multiple tumor disk diffusion soft agar assay at the dose of 15 ug/disk against solid tumor C38; range is 550-600; assay type: functional, Mus musculus; in short: as §2
L1210 [14] = assay: Tested for cytotoxicity in the multiple tumor disk diffusion soft agar assay at the dose of 15 ug/disk against leukemia L1210; range is 420-490; assay type: functional, Mus musculus; in short: as §2
P388 [15] = assay: In vivo T/C (survival time treated/survival time control x 100) was determined against P388 leukemia cells at 2.5 mg/Kg; assay type: functional, Mus musculus; in short: as §1
P388 [16] = assay: In vivo T/C (survival time treated/survival time control x 100) was determined against P388 leukemia cells at 5.0 mg/Kg; assay type: functional, Mus musculus; in short: as §1
L1210 [17] = assay: In vivo T/C (survival time treated/survival time control x 100) was determined against L1210 leukemia cells at 10 mg/Kg; assay type: functional, Mus musculus; in short: as §5
L1210 [18] = assay: Tested for cytotoxicity in the multiple tumor disk diffusion soft agar assay at the dose of 15 ug/disk against leukemia L1210; range is 450-650; assay type: functional, Mus musculus; in short: as §2
[19] = Tested for cytotoxicity in the multiple tumor disk diffusion soft agar assay at the dose of 15 ug/disk against solid tumor C38; assay type: functional, Mus musculus; in short: as §2
L1210 [20] = assay: Tested for cytotoxicity in the multiple tumor disk diffusion soft agar assay at the dose of 15 ug/disk against leukemia L1210; assay type: functional, Mus musculus; in short: as §2
[21] = Tested for the change in body weight between day1 and 7 for murine solid tumor model MA 16/C early stage that is subcutaneously implanted by the intravenous treatment; assay type: functional, Mus musculus
In short: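 Mice given sc 1 mm³ tumor fragment: C26 in CD2F1 mice, MA 16/C in C3H mice (tumors passaged in strain of origin), 10 per group. Drug given iv days 1–4 at 10 mL/kg. Animals weighed daily and watched for toxicity. Body-weight change taken from day 1 to day 7. Killed day 14 (C26) or 15 (MA 16/C).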

[22] = Tested for medium tumor weight of treated /control animals x 100 (% T/C) for murine solid tumor model B16 early stage that is subcutaneously implanted by the intravenous treatment at the dose of 5 mg/kg in 1-4 schedule; assay type: functional, Mus musculus
In short: (§6)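 sc implant of 1 mm³ tumor fragment. MA 16/C in C3H mice, B16 in C57BL/6 mice, C26 in CD2F1 mice; 10 per group. iv dosing on days 1-4 at 10 mL/kg. Mice weighed daily. Killed day 14 (C26) or day 15 (MA 16/C, B16) and tumors weighed. T/C×100 from median tumor weight, treated vs control. Body weight change taken from day 1 to 7.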

[23] = Tested for the change in body weight between day 1 and 7 for murine solid tumor model 3LL early stage that is subcutaneously implanted by the intravenous treatment at the dose of 5 mg/kg in 1-4 schedule; assay type: functional, Mus musculus
[24] = Tested for mean number of metastases of treated /control animals x 100 (% T/C) for murine solid tumor model 3LL advanced stage that is intramuscularly implanted by the intravenous treatment at the dose of 10 mg/kg in 7-10 schedule; conditions: Mus musculus
[25] = Tested for medium tumor weight of treated /control animals x 100 (% T/C) for murine solid tumor model 3LL early stage that is subcutaneously implanted by the intravenous treatment at the dose of 10 mg/kg in 1-4 schedule; assay type: functional, Mus musculus
[26] = Tested for medium tumor weight of treated /control animals x 100 (% T/C) for murine solid tumor model C26 early stage that is subcutaneously implanted by the intravenous treatment at the dose of 10 mg/kg in 1-4 schedule; assay type: functional, Mus musculus; in short: as §6
[27] = Tested for the change in body weight between day 1 and 7 for murine solid tumor model C26 early stage that is subcutaneously implanted by the intravenous treatment at the dose of 10 mg/kg in 1-4 schedule; assay type: functional, Mus musculus; in short: as §6
[28] = Tested for the change in body weight between day 1 and 7 for murine solid tumor model B16 early stage that is subcutaneously implanted by the intravenous treatment at the dose of 10 mg/kg in 1-4 schedule; assay type: functional; conditions: Mus musculus, dose 5 mg/kg, in the assay text read “5 mg/kg” for “10 mg/kg”; in short: as §6
[29] = Tested for medium tumor weight of treated /control animals x 100 (% T/C) for murine solid tumor model MA 16/C early stage that is subcutaneously implanted by the intravenous treatment at the dose of 10 mg/kg in 1-4 schedule; assay type: functional, Mus musculus; in short: as §6
[30] = Tested for the change in body weight between day 1 and 14 for murine solid tumor model 3LL advanced stage that is intramuscularly implanted by the intravenous treatment at the dose of 10 mg/kg in 7-10 schedule; conditions: Mus musculus

Compound: CCN(CC)CCCNc1ncc(C)c2c1c1ccc3c(OC)cccc3c1n2C
- T/C x100 (P388 [1]): 124
- Cytotoxicity (L1210 [2]): 450 U
- IC50 (P388 [3]): 0.75 µg/mL (≈ 1.85 µM)
- Cytotoxicity [4]: 430 U

Compound: Cc1c[nH]c(NCC(C)CN(C)C)c2c3c(ccc4cc(O)ccc43)nc1-2 (stereo not drawn)
- Survivors (Mus musculus [5]): 2
- T/C x100 (P388 [6]): 213
- T/C [7]: 0%
- Survivors (Mus musculus [8]): 3
- Cytotoxicity (L1210 [2]): 300 U
- IC50 (Mus musculus [9]): 0.1 µg/mL (≈ 0.276 µM)
- Cytotoxicity [10]: 850 U
- Change in weight [11]: -1.7 g
- Cytotoxicity [4]: 675 U

Compound: Cc1c[nH]c(NCCCN(C)C)c2c3ccc4ccccc4c3nc1-2
- T/C x100 (P388 [12]): 115
- Cytotoxicity (L1210 [2]): 500 U
- IC50 (P388 [3]): 0.375 µg/mL (≈ 1.13 µM)
- Cytotoxicity [10]: 310 U
- Cytotoxicity [13]: 550 U
- Cytotoxicity (L1210 [14]): 420 U

Compound: Cc1c[nH]c(NCCCN(C)C)c2c3cc(O)ccc3nc1-2
- T/C x100 (P388 [15]): 130

Compound: COc1cccc2c1ccc1c2[nH]c2c(C)cnc(NCCCN(C)C)c21
- T/C x100 (P388 [6]): 121
- Cytotoxicity (L1210 [2]): 280 U
- IC50 (P388 [3]): 0.15 µg/mL (≈ 0.414 µM)
- Cytotoxicity [10]: 225 U

Compound: Cc1cnc(NCCCN(C)C)c2c3cc(O)ccc3n(C)c12
- T/C x100 (P388 [16]): 128

Compound: CCN(CC)CCCNc1ncc(C)c2[nH]c3ccc4cc(O)ccc4c3c12
- T/C x100 (P388 [12]): 215
- Cytotoxicity (L1210 [2]): 475 U
- T/C x100 (L1210 [17]): 149
- IC50 (P388 [3]): 0.05 µg/mL (≈ 0.133 µM)
- Cytotoxicity (L1210 [18]): 450 U
- Cytotoxicity [10]: 900 U
- Cytotoxicity [4]: 625 U

Compound: Cc1cnc(NCCCN(C)C)c2c1[nH]c1ccc3ccccc3c12
- Cytotoxicity [19]: 675 U
- Cytotoxicity (L1210 [20]): 550 U
- IC50 (P388 [3]): 0.1 µg/mL (≈ 0.301 µM)

Compound: Cc1cnc(NCCCN(C)C)c2c1[nH]c1ccc3cc(O)ccc3c12 [INTOPLICINE]
- Survivors (Mus musculus [5]): 5
- T/C x100 (P388 [16]): 182
- Change in weight [21]: -1.7 g
- T/C [22]: 28%
- T/C x100 (P388 [12]): 270
- Cytotoxicity (L1210 [2]): 375 U
- Cytotoxicity [19]: 700 U
- Change in weight [23]: -2.1 g
- T/C x100 (L1210 [17]): 143
- T/C [24]: 34%
- T/C [25]: 0%
- IC50 (P388 [3]): 0.025 µg/mL (≈ 0.0717 µM)
- T/C [26]: 0%
- Change in weight [27]: -1.9 g
- Cytotoxicity [10]: 850 U
- Change in weight [28]: -1.1 g
- T/C [29]: 2%
- Change in weight [30]: -2.8 g
